Laboratory results: article PMC548356 (Nucleic Acids Research, 2005)
Read-outs that look alike come from different tables or passages of the source.

Experiments:
Poa1p [1] = target: T1, Poa1p (Saccharomyces cerevisiae, UniProt P38218); test: Inhibition of Appr1p phosphatase activity of Poa1p; format: biochemical
T1 sequence (P38218 1-177): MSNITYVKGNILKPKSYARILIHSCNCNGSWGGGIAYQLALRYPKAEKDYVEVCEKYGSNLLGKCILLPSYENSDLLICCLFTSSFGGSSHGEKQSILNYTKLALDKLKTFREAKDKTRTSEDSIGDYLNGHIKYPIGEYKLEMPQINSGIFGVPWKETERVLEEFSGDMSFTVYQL
In short: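 Candidate inhibitors were first surveyed at 10 mM under two conditions: 8 nM Poa1p with 26 nM Appr1p for 1 h, and 35 nM Poa1p with 5 μM Appr1p for 2 h. IC50 was then obtained by titrating inhibitor concentration with 35 nM Poa1p and 5 μM Appr1p for 2 h. Readout was radiolabeled Appr1p conversion, separated by TLC.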

yeast crude extracts = test: Appr1p processing activity of yeast crude extracts; format: biochemical, Saccharomyces cerevisiae; settings: for extract amount by which Appr1p is 50% processed: 17 nM Ap*pr1p, 1 h, 30°C
In short: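 Yeast strains (BY4741 background: wild type, poa1, hal2, and the double deletion) were grown to A600 1.0, washed in cold water, stored at −70°C and lysed with glass beads. Extracts were assayed in 5-fold serial dilutions (starting 16, 29, 23 and 21 μg respectively) with 17 nM Ap*pr1p for 1 h at 30°C. Reactions were phenol:chloroform-treated and resolved on PEI-cellulose TLC.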

Hal2p [2] = test: Inhibition of Appr1p phosphatase activity of Hal2p; format: biochemical, Saccharomyces cerevisiae; settings: Appr1p well below KM; data not shown
In short: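 Purified His6-Hal2p at 104 nM was mixed with 5 nM Appr1p and each potential inhibitor at 10 mM. Incubation lasted long enough to convert ~50% of substrate without inhibitor. Labeled product was resolved by PEI-cellulose TLC and quantified by phosphorimaging.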

Poa1p [3] = target: T1, Poa1p; test: KI for ADP-ribose by the method of Dixon; format: biochemical
In short: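 Ap*pr1p hydrolysis by 43 nM Poa1p at four fixed Appr1p concentrations (1–25 μM) with ADP-ribose 0–300 μM. Initial-rate inverses plotted against [ADP-ribose]; resulting slopes replotted against 1/[Appr1p]. KI derived from the secondary slope (KM/(Vmax·KI)) using known KM and Vmax for Appr1p. All fits by linear regression.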

Poa1p [4] = target: T1, Poa1p; test: Appr1p phosphatase assay, steady-state kinetics of Poa1p; format: biochemical
Hal2p [5] = test: Appr1p phosphatase and pAp phosphatase assay, steady-state kinetics of Hal2p; format: biochemical, Saccharomyces cerevisiae; settings: for Km / kcat: substrate of Hal2p, 30°C, pH 7.5
[6] = read-out: Inhibition in survey at 10 mM competitor (IC50), 10 mM competitor, 8 nM Poa1p, 26 nM Appr1p, 1 h, and 35 nM Poa1p, 5 μM Appr1p, 2 h
[7] = substrate of Poa1p, 30°C, pH 7.5, 21 nM Poa1p

In the case of Nc1nc2c(ncn2[C@@H]2O[C@H](CO)[C@@H](OP(=O)(O)O)[C@H]2O)c(=O)[nH]1 [3′pG], the IC50 (Poa1p [1]; [6]) is reported as greater than 10 mM and the “Inhibition of phosphatase activity remaining in poa1-Δ extract (in words)” value (yeast crude extracts; poa1-Δ extract, data not shown) is reported as “inhibited”.
In the case of Nc1ncnc2c1ncn2[C@@H]1O[C@H](CO)[C@@H](OP(=O)(O)O)[C@H]1O [3′pA], the IC50 (Poa1p [1]; 35 nM Poa1p, 5 μM Appr1p, 2 h) is reported as greater than 10 mM and the “Inhibition of Appr1p phosphatase activity of Hal2p (in words)” value (from here on “Inhibition … of Hal2p (in words)”) (Hal2p [2]) is reported as “inhibited”.
Nc1nc2c(ncn2[C@@H]2O[C@H](CO)[C@@H](O)[C@H]2OP(=O)(O)O)c(=O)[nH]1 [2′pG] was tested, and the IC50 (Poa1p [1]; [6]) was greater than 10 mM and the “Inhibition … of Hal2p (in words)” value (Hal2p [2]) was “inhibited”.
NC(=O)c1ccc[n+]([C@H]2O[C@@H](COP(=O)([O-])OP(=O)(O)OC[C@H]3O[C@@H](n4cnc5c(N)ncnc54)[C@H](OP(=O)(O)O)[C@@H]3O)[C@H](O)[C@@H]2O)c1 [NADP] was tested, and the IC50 (Poa1p [1]; 35 nM Poa1p, 5 μM Appr1p, 2 h) was 2 mM and the “Inhibition … of Hal2p (in words)” value (Hal2p [2]) was “inhibited”.
O=P(O)(O)O[C@H]1O[C@H](CO)[C@@H](O)[C@H](O)[C@H]1O [glucose-1p] showed an IC50 (Poa1p [1]; [6]) greater than 10 mM.
O=P(O)(O)O[C@H]1O[C@H](CO)[C@@H](O)[C@H]1O [ribose-1p] was tested, and the IC50 (Poa1p [1]; [6]) was greater than 10 mM.
For Nc1ncnc2c1ncn2[C@@H]1O[C@H](COP(=O)(O)OP(=O)(O)OC[C@H]2OC(O)[C@H](O)[C@@H]2O)[C@@H](O)[C@H]1O (stereo partly drawn) [ADPR, ADP-ribose], the IC50 (Poa1p [1]; 35 nM Poa1p, 5 μM Appr1p, 2 h) was 0.03 mM, the Ki (Poa1p [3]; 43 nM Poa1p, varied Appr1p and ADP-ribose (0–300 μM), Dixon plot) was 0.017 mM and the mode of inhibition (Poa1p [3]; plots of inverse initial rates versus inhibitor concentration) was “classical competitive inhibition”. For the same molecule, the “Inhibition … of Hal2p (in words)” value (Hal2p [2]) was “inhibited”.
In the case of Nc1ncnc2c1ncn2[C@@H]1O[C@H](COP(=O)(O)O)[C@@H](OP(=O)(O)O)[C@H]1O [pAp], the “Poa1p phosphatase activity on substrate (in words)” value (Poa1p [4]; conditions where a turnover of 0.005 min^−1 (0.3% of the activity with Appr1p) should be easily observed) is reported as “no detectable activity”, the “preference of Hal2p for pAp relative to Appr1p” value (Hal2p [5]; as measured by kcat/KM values) is reported as 10^4 fold and the Km (Hal2p [5]) is reported as 0.1 µM. The kcat (Hal2p [5]) was 0.9 s⁻¹, the IC50 (Poa1p [1]; [6]) was greater than 10 mM and the “Inhibition … of Hal2p (in words)” value (Hal2p [2]) was “inhibited”.
With O=C[C@H](O)[C@H](O)[C@H](O)COP(=O)(O)O [ribose-5p, ribose 5-phosphate] the IC50 (Poa1p [1]) was greater than 10 mM and the “Inhibition … of Hal2p (in words)” value (Hal2p [2]) was “inhibited”.
With O=P(O)(O)OC[C@H]1OC(O)(CO)[C@@H](O)[C@@H]1O (stereo partly drawn) [fructose-6p] the IC50 (Poa1p [1]; [6]) was greater than 10 mM.
Nc1ncnc2c1ncn2[C@@H]1O[C@H](COP(=O)(O)O)[C@@H](O)[C@H]1O [5′pA, AMP] gave an IC50 (Poa1p [1]; [6]) greater than 10 mM.
In the case of Nc1ccn([C@@H]2O[C@H](CO)[C@@H](OP(=O)(O)O)[C@H]2O)c(=O)n1 [3′pC], the IC50 (Poa1p [1]; [6]) is reported as greater than 10 mM.
For Nc1ccn([C@@H]2O[C@H](CO)[C@@H](O)[C@H]2OP(=O)(O)O)c(=O)n1 [2′pC], the IC50 (Poa1p [1]; 35 nM Poa1p, 5 μM Appr1p, 2 h) was greater than 10 mM.
With Nc1ncnc2c1ncn2[C@@H]1O[C@H](COP(=O)(O)OP(=O)(O)O)[C@@H](O)[C@H]1O [ADP] the IC50 (Poa1p [1]; 35 nM Poa1p, 5 μM Appr1p, 2 h) was greater than 10 mM.
For Nc1ncnc2c1ncn2[C@@H]1O[C@H](COP(=O)(O)OP(=O)(O)OC[C@H]2O[C@H](OP(=O)(O)O)[C@H](O)[C@@H]2O)[C@@H](O)[C@H]1O [Appr1p, ADP-ribose-1″-phosphate], the “preference of Poa1p for Appr1p relative to pAp” value (Poa1p [4]; as measured by observed rates) was “at least 340 fold”, the “kcat/KM difference in favor of Poa1p over Hal2p” value (Poa1p [4]; substrate Appr1p) was 14 fold and the “lower KM of Poa1p relative to Hal2p” value (Poa1p [4]; substrate Appr1p) was roughly 25 fold. For the same molecule, the Km (Poa1p [4]; [7]) was 2.8 µM, the kcat (Poa1p [4]; [7]) was 0.0283 s⁻¹ and the Km (Hal2p [5]) was 74 µM. For the same molecule, the kcat (Hal2p [5]) was 0.0533 s⁻¹, the “extract amount by which Appr1p is 50% processed” value (yeast crude extracts; hal2-Δ extract) was 1.2 µg and the “extract amount by which Appr1p is 50% processed” value (yeast crude extracts; poa1-Δ extract) was 33 µg. For the same molecule, the “extract amount by which Appr1p is 50% processed” value (yeast crude extracts; poa1-Δ, hal2-Δ double mutant extract) was 20 µg and the “extract amount by which Appr1p is 50% processed” value (yeast crude extracts; wild-type extract) was 1.8 µg.
With Nc1ncnc2c1ncn2[C@@H]1O[C@H](COP(=O)(O)OP(=O)(O)OC[C@H]2O[C@@H](n3cnc4c(N)ncnc43)[C@H](O)[C@@H]2O)[C@@H](O)[C@H]1O [AppA] the IC50 (Poa1p [1]; 35 nM Poa1p, 5 μM Appr1p, 2 h) was 1 mM.
NC(=O)c1ccc[n+]([C@@H]2O[C@H](COP(=O)([O-])OP(=O)(O)OC[C@H]3O[C@@H](n4cnc5c(N)ncnc54)[C@H](O)[C@@H]3O)[C@@H](O)[C@H]2O)c1 [NAD] was tested, and the IC50 (Poa1p [1]; 35 nM Poa1p, 5 μM Appr1p, 2 h) was 1.5 mM.
With O=C[C@H](O)COP(=O)(O)O [glyceraldehyde-3p] the IC50 (Poa1p [1]; [6]) was greater than 10 mM.
Nc1ncnc2c1ncn2[C@@H]1O[C@H](CO)[C@@H](O)[C@H]1OP(=O)(O)O [2′pA] was tested, and the IC50 (Poa1p [1]; [6]) was greater than 10 mM.
